According to ChEMBL document CHEMBL4732237, “Discovery of 4-alkoxy-2-aryl-6,7-dimethoxyquinolines as a new class of topoisomerase I inhibitors endowed with potent in vitro anticancer activity” (2021):

Assays:
Assay type in all cases: functional
LOX IMVI = experiment: Growth inhibition of human LOX IMVI cells incubated for 48 hrs by sulforhodamine B assay
Outline: (§1)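 NCI five-dose screen covering 0.01–100 µM, prepared as 10-fold or ½-log dilutions from DMSO stock. Cells in RPMI 1640 with 5% FBS were exposed for 48 h at 37 °C after 24 h preincubation. Adherent cells were fixed with TCA (final 10%) and suspension cells were settled before fixing. Stain was SRB, read at 515 nm. GI50 = 50% reduction in net protein increase versus control, with Tz taken at drug addition.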

COLO 205 = experiment: Growth inhibition of human COLO 205 cells incubated for 48 hrs by sulforhodamine B assay; outline: as §1
SNB-19 = experiment: Growth inhibition of human SNB-19 cells incubated for 48 hrs by sulforhodamine B assay
Outline: (§2)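 NCI five-dose screen (0.01–100 µM; five concentrations plus control). Cells grown in RPMI 1640/5% FBS/2 mM L-glutamine and preincubated 24 h, with time-zero plates TCA-fixed. Drug exposure 48 h at 37 °C, followed by SRB protein staining and reading at 515 nm. GI50 is the concentration at [(Ti-Tz)/(C-Tz)]×100 = 50.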

OVCAR-3 = experiment: Growth inhibition of human OVCAR-3 cells incubated for 48 hrs by sulforhodamine B assay; outline: as §2
HCT-29 = experiment: Growth inhibition of human […] cells incubated for 48 hrs by sulforhodamine B assay; outline: as §1
CCRF-CEM = experiment: Growth inhibition of human CCRF-CEM cells incubated for 48 hrs by sulforhodamine B assay; outline: as §1
SK-MEL-5 = experiment: Growth inhibition of human SK-MEL-5 cells incubated for 48 hrs by sulforhodamine B assay; outline: as §2
MDA-MB-468 = experiment: Growth inhibition of human MDA-MB-468 cells incubated for 48 hrs by sulforhodamine B assay; outline: as §1
SK-MEL-2 = experiment: Growth inhibition of human SK-MEL-2 cells incubated for 48 hrs by sulforhodamine B assay; outline: as §2
CAKI-1 = experiment: Growth inhibition of human CAKI-1 cells incubated for 48 hrs by sulforhodamine B assay; outline: as §1
SK-MEL-28 = experiment: Growth inhibition of human SK-MEL-28 cells incubated for 48 hrs by sulforhodamine B assay; outline: as §2
HL-60(TB) = experiment: Growth inhibition of human HL-60(TB) cells incubated for 48 hrs by sulforhodamine B assay
Outline: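 NCI-60 five-dose screen. Cells in RPMI 1640 with 5% FBS and 2 mM L-glutamine were plated at 5000–40,000 cells/well and preincubated 24 h at 37 °C, 5% CO2. Drugs in DMSO were given at five serial 10-fold or ½-log dilutions for 48 h. Adherent cells fixed with 10% TCA (final); suspension cells fixed after settling. SRB stained; A515. GI50 from [(Ti-Tz)/(C-Tz)]x100 = 50.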

IGROV-1 = experiment: Growth inhibition of human IGROV-1 cells incubated for 48 hrs by sulforhodamine B assay; outline: as §1
UACC-62 = experiment: Growth inhibition of human UACC-62 cells incubated for 48 hrs by sulforhodamine B assay
Outline: (§3)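 NCI five-dose assay, with drug stocks in DMSO diluted in medium to five concentrations (10-fold or ½-log series). Cells in RPMI 1640/5% FBS were pre-incubated 24 h, and time-zero plates were TCA-fixed at drug addition. After 48 h at 37 °C, cells were TCA-fixed, SRB-stained and read at 515 nm. GI50 is from [(Ti-Tz)/(C-Tz)]×100 = 50, TGI from Ti = Tz, and LC50 from [(Ti-Tz)/Tz]×100 = -50.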

MDA-MB-435 = experiment: Growth inhibition of human MDA-MB-435 cells incubated for 48 hrs by sulforhodamine B assay; outline: as §1
MDA-MB-231 = experiment: Growth inhibition of human MDA-MB-231 cells incubated for 48 hrs by sulforhodamine B assay; outline: as §1
EKVX = experiment: Growth inhibition of human EKVX cells incubated for 48 hrs by sulforhodamine B assay; outline: as §1
SF-295 = experiment: Growth inhibition of human SF-295 cells incubated for 48 hrs by sulforhodamine B assay; outline: as §2
SR = experiment: Growth inhibition of human SR cells incubated for 48 hrs by sulforhodamine B assay; outline: as §2
OVCAR-8 = experiment: Growth inhibition of human OVCAR-8 cells incubated for 48 hrs by sulforhodamine B assay; outline: as §2
SF-268 = experiment: Growth inhibition of human SF-268 cells incubated for 48 hrs by sulforhodamine B assay; outline: as §2
UACC-257 = experiment: Growth inhibition of human UACC-257 cells incubated for 48 hrs by sulforhodamine B assay; outline: as §3
NCI-H23 = experiment: Growth inhibition of human NCI-H23 cells incubated for 48 hrs by sulforhodamine B assay; outline: as §2
SW-620 = experiment: Growth inhibition of human SW-620 cells incubated for 48 hrs by sulforhodamine B assay; outline: as §3
DU-145 = experiment: Growth inhibition of human DU-145 cells incubated for 48 hrs by sulforhodamine B assay; outline: as §1
A549 = experiment: Growth inhibition of human A549 cells incubated for 48 hrs by sulforhodamine B assay; outline: as §1
786-0 = experiment: Growth inhibition of human 786-0 cells incubated for 48 hrs by sulforhodamine B assay; outline: as §1
HCT-15 = experiment: Growth inhibition of human HCT-15 cells incubated for 48 hrs by sulforhodamine B assay; outline: as §1
K562 = experiment: Growth inhibition of human K562 cells incubated for 48 hrs by sulforhodamine B assay; outline: as §1

## COc1cc2nc(-c3ccc(C(F)(F)F)cc3)cc(OCCCN3CCCCC3)c2cc1OC
LOX IMVI
  GI50: 162 nM
  TGI: 355 nM
COLO 205
  GI50: 406 nM
SNB-19
  GI50: 2820 nM
OVCAR-3
  GI50: 2440 nM
HCT-29
  GI50: 415 nM
CCRF-CEM
  GI50: 1830 nM
SK-MEL-5
  GI50: 325 nM
  TGI: 1200 nM
MDA-MB-468
  GI50: 1030 nM
SK-MEL-2
  GI50: 2640 nM
CAKI-1
  GI50: 272 nM
SK-MEL-28
  GI50: 1260 nM
HL-60(TB)
  GI50: 2910 nM
IGROV-1
  GI50: 651 nM
UACC-62
  GI50: 1820 nM
MDA-MB-435
  GI50: 1230 nM
MDA-MB-231
  GI50: 536 nM
EKVX
  GI50: 803 nM
SF-295
  GI50: 530 nM
SR
  GI50: 193 nM
OVCAR-8
  GI50: 734 nM
SF-268
  GI50: 3760 nM
UACC-257
  GI50: 1700 nM
NCI-H23
  GI50: 1910 nM
SW-620
  GI50: 2910 nM
DU-145
  GI50: 1840 nM
A549
  GI50: 722 nM
786-0
  GI50: 2170 nM
HCT-15
  GI50: 399 nM
K562
  GI50: 578 nM

## COc1cc2nc(-c3ccc(C(F)(F)F)cc3)cc(OCCCN3CCOCC3)c2cc1OC
LOX IMVI
  GI50: 141 nM
  TGI: 324 nM
COLO 205
  GI50: 529 nM
SNB-19
  GI50: 2910 nM
OVCAR-3
  GI50: 3730 nM
HCT-29
  GI50: 540 nM
CCRF-CEM
  GI50: 2790 nM
SK-MEL-5
  GI50: 288 nM
MDA-MB-468
  GI50: 1240 nM
SK-MEL-2
  GI50: 3320 nM
CAKI-1
  GI50: 167 nM
SK-MEL-28
  GI50: 1440 nM
HL-60(TB)
  GI50: 9580 nM
IGROV-1
  GI50: 830 nM
UACC-62
  GI50: 628 nM
MDA-MB-435
  GI50: 1200 nM
MDA-MB-231
  GI50: 498 nM
EKVX
  GI50: 1610 nM
SF-295
  GI50: 349 nM
SR
  GI50: 242 nM
OVCAR-8
  GI50: 1950 nM
SF-268
  GI50: 5700 nM
UACC-257
  GI50: 1670 nM
NCI-H23
  GI50: 2360 nM
SW-620
  GI50: 3510 nM
DU-145
  GI50: 10100 nM
A549
  GI50: 1040 nM
786-0
  GI50: 1760 nM
HCT-15
  GI50: 520 nM
K562
  GI50: 1180 nM
